Publication PMC8851455 (ACS Omega, 2022)
Where two headings read alike, the source gives them in different places.

Experiments:
MCF-7 cells [1] = experiment: MCF-7 cell proliferation assay; type: cell-based, human
Outline: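 MCF-7 cells exposed to test compound or E2 at six concentrations from 10–12 to 10–7 M in EA-free medium. Proliferation read as MTT product absorbance at 570 nm. Three independent trials, each in triplicate. % RME2 = 100 × (OD test − OD VC)/(max OD E2 − OD VC). EC50 from curve fitting. EEF = EC50 of E2/EC50 of sample. One-way ANOVA with Dunnett's test versus E2 at each concentration.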

chicken embryo = experiment: Chicken embryonic assay; type: in vivo; settings: egg injection, day 18
chicken fetal liver = experiment: TBARs level; type: in vivo; settings: higher dose (0.5 mM: 450–500 μg/kg)
S. typhimurium TA98 = experiment: Ames test, strain TA98; type: cell-based, Salmonella typhimurium
S. typhimurium TA100 = experiment: Ames test, strain TA100; type: cell-based, Salmonella typhimurium
[2] = test system: S. typhimurium tester strains (TA98, TA100, and TA102); experiment: Ames test, overall over three strains; type: cell-based, Salmonella typhimurium; settings: 5 × 10^–5 to 50 pmol/plate, with or without S9
MCF-7 cells [3] = settings: at 0.001–1 μM when tested from 0.001 to 50 μM; cited from earlier work
S. typhimurium = settings: at 12.1 to 147.8 nmol/plate; cited from earlier work
[4] = higher dose (0.5 mM: 450–500 μg/kg; E2 0.1 mM: 91 μg/kg)
[5] = lower dose (0.05 mM: 45–50 μg/kg; E2 0.01 mM: 9.1 μg/kg)
[6] = TA100 +S9, 5 × 10^–2 pmol/plate
[7] = TA100 +S9, 5 × 10^–3 pmol/plate
[8] = TA100 +S9, 5 × 10^–4 pmol/plate
[9] = TA100 +S9, 5 × 10^–5 pmol/plate
[10] = TA100 -S9, 5 × 10^–2 pmol/plate
[11] = TA100 -S9, 5 × 10^–3 pmol/plate
[12] = TA100 -S9, 5 × 10^–4 pmol/plate
[13] = TA100 -S9, 5 × 10^–5 pmol/plate
[14] = TA102 +S9, 5 × 10^–2 pmol/plate
[15] = TA102 +S9, 5 × 10^–3 pmol/plate
[16] = TA102 +S9, 5 × 10^–4 pmol/plate
[17] = TA102 +S9, 5 × 10^–5 pmol/plate
[18] = TA102 -S9, 5 × 10^–3 pmol/plate
[19] = TA102 -S9, 5 × 10^–4 pmol/plate
[20] = TA102 -S9, 5 × 10^–5 pmol/plate

O=c1c(O)c(-c2ccc(O)c(O)c2)oc2cc(O)cc(O)c12 [quercetin]
% RME2, no detectable EA (MCF-7 cells [1]; all test concentrations except 10^–11 M, VC + 3 SD = 18%): < 18% | max % RME2 (MCF-7 cells [1]; highest % RME2 (relative maximum % E2) in test range 10^–12–10^–7 M): 22% | LSI (liver somatic index) (chicken embryo; [4]): 1.85 ± 0.21% | REEW (ratio of embryo to egg weight) (chicken embryo; [4]): 0.43 ± 0.057 | mortality rate (chicken embryo; [4]): 12.5% | number of dead chicken embryo (chicken embryo; [4]): 1 | weights: embryo (chicken embryo; [4]): 24.06 ± 2.35 g | weights: heart (chicken embryo; [4]): 0.21 ± 0.05 g | weights: liver (chicken embryo; [4]): 0.44 ± 0.01 g | LSI (liver somatic index) (chicken embryo; [5]): 2.52 ± 0.34% | REEW (ratio of embryo to egg weight) (chicken embryo; [5]): 0.41 ± 0.035 | malformation rate (chicken embryo; [5]): 0.0% | mortality rate (chicken embryo; [5]): 25.0% | number of dead chicken embryo (chicken embryo; [5]): 2 | number of malformation chicken embryo (chicken embryo; [5]): 0 | weights: embryo (chicken embryo; [5]): 22.11 ± 2.26 g | weights: heart (chicken embryo; [5]): 0.20 ± 0.02 g | weights: liver (chicken embryo; [5]): 0.56 ± 0.13 g | TBARs value (chicken fetal liver): 62.48 nmol/g | MI (S. typhimurium TA98; TA98 +S9, 0.5 pmol/plate): 1.1 | number of revertants/plate (M ± SD) (S. typhimurium TA98; TA98 +S9, 0.5 pmol/plate): 25 ± 13 revertants/plate | MI (S. typhimurium TA98; TA98 +S9, 5 pmol/plate): 0.8 | number of revertants/plate (M ± SD) (S. typhimurium TA98; TA98 +S9, 5 pmol/plate): 19 ± 10 revertants/plate | MI (S. typhimurium TA98; TA98 +S9, 50 pmol/plate): 0.8 | number of revertants/plate (M ± SD) (S. typhimurium TA98; TA98 +S9, 50 pmol/plate): 18 ± 13 revertants/plate | MI (S. typhimurium TA98; TA98 +S9, 5 × 10^–2 pmol/plate): 1.0 | number of revertants/plate (M ± SD) (S. typhimurium TA98; TA98 +S9, 5 × 10^–2 pmol/plate): 23 ± 17 revertants/plate | MI (S. typhimurium TA98; TA98 +S9, 5 × 10^–3 pmol/plate): 1.2 | number of revertants/plate (M ± SD) (S. typhimurium TA98; TA98 +S9, 5 × 10^–3 pmol/plate): 27 ± 16 revertants/plate | MI (S. typhimurium TA98; TA98 +S9, 5 × 10^–4 pmol/plate): 0.8 | number of revertants/plate (M ± SD) (S. typhimurium TA98; TA98 +S9, 5 × 10^–4 pmol/plate): 18 ± 13 revertants/plate | MI (S. typhimurium TA98; TA98 +S9, 5 × 10^–5 pmol/plate): 0.7 | number of revertants/plate (M ± SD) (S. typhimurium TA98; TA98 +S9, 5 × 10^–5 pmol/plate): 17 ± 8 revertants/plate | MI (S. typhimurium TA98; TA98 -S9, 0.5 pmol/plate): 1.3 | number of revertants/plate (M ± SD) (S. typhimurium TA98; TA98 -S9, 0.5 pmol/plate): 28 ± 1 revertants/plate | MI (S. typhimurium TA98; TA98 -S9, 5 pmol/plate): 1.2 | number of revertants/plate (M ± SD) (S. typhimurium TA98; TA98 -S9, 5 pmol/plate): 27 ± 11 revertants/plate | MI (S. typhimurium TA98; TA98 -S9, 50 pmol/plate): 1.3 | number of revertants/plate (M ± SD) (S. typhimurium TA98; TA98 -S9, 50 pmol/plate): 30 ± 2 revertants/plate | MI (S. typhimurium TA98; TA98 -S9, 5 × 10^–2 pmol/plate): 0.8 | number of revertants/plate (M ± SD) (S. typhimurium TA98; TA98 -S9, 5 × 10^–2 pmol/plate): 19 ± 6 revertants/plate | MI (S. typhimurium TA98; TA98 -S9, 5 × 10^–3 pmol/plate): 1.4 | number of revertants/plate (M ± SD) (S. typhimurium TA98; TA98 -S9, 5 × 10^–3 pmol/plate): 31 ± 6 revertants/plate | MI (S. typhimurium TA98; TA98 -S9, 5 × 10^–4 pmol/plate): 1.2 | number of revertants/plate (M ± SD) (S. typhimurium TA98; TA98 -S9, 5 × 10^–4 pmol/plate): 27 ± 3 revertants/plate | MI (S. typhimurium TA98; TA98 -S9, 5 × 10^–5 pmol/plate): 1.1 | number of revertants/plate (M ± SD) (S. typhimurium TA98; TA98 -S9, 5 × 10^–5 pmol/plate): 25 ± 2 revertants/plate | MI (S. typhimurium TA100; TA100 +S9, 0.5 pmol/plate): 1.2 | number of revertants/plate (M ± SD) (S. typhimurium TA100; TA100 +S9, 0.5 pmol/plate): 398 ± 8 revertants/plate | MI (S. typhimurium TA100; TA100 +S9, 5 pmol/plate): 1.2 | number of revertants/plate (M ± SD) (S. typhimurium TA100; TA100 +S9, 5 pmol/plate): 386 ± 12 revertants/plate | MI (S. typhimurium TA100; TA100 +S9, 50 pmol/plate): 1.1 | number of revertants/plate (M ± SD) (S. typhimurium TA100; TA100 +S9, 50 pmol/plate): 369 ± 12 revertants/plate | MI (S. typhimurium TA100; [6]): 1.1 | number of revertants/plate (M ± SD) (S. typhimurium TA100; [6]): 366 ± 14 revertants/plate | MI (S. typhimurium TA100; [7]): 1.1 | number of revertants/plate (M ± SD) (S. typhimurium TA100; [7]): 367 ± 5 revertants/plate | MI (S. typhimurium TA100; [8]): 1.1 | number of revertants/plate (M ± SD) (S. typhimurium TA100; [8]): 349 ± 8 revertants/plate | MI (S. typhimurium TA100; [9]): 1.1 | number of revertants/plate (M ± SD) (S. typhimurium TA100; [9]): 358 ± 14 revertants/plate | MI (S. typhimurium TA100; TA100 -S9, 0.5 pmol/plate): 1.0 | number of revertants/plate (M ± SD) (S. typhimurium TA100; TA100 -S9, 0.5 pmol/plate): 105 ± 11 revertants/plate | MI (S. typhimurium TA100; TA100 -S9, 5 pmol/plate): 1.0 | number of revertants/plate (M ± SD) (S. typhimurium TA100; TA100 -S9, 5 pmol/plate): 104 ± 8 revertants/plate | MI (S. typhimurium TA100; TA100 -S9, 50 pmol/plate): 0.9 | number of revertants/plate (M ± SD) (S. typhimurium TA100; TA100 -S9, 50 pmol/plate): 88 ± 8 revertants/plate | MI (S. typhimurium TA100; [10]): 1.1 | number of revertants/plate (M ± SD) (S. typhimurium TA100; [10]): 113 ± 6 revertants/plate | MI (S. typhimurium TA100; [11]): 1.0 | number of revertants/plate (M ± SD) (S. typhimurium TA100; [11]): 103 ± 7 revertants/plate | MI (S. typhimurium TA100; [12]): 1.0 | number of revertants/plate (M ± SD) (S. typhimurium TA100; [12]): 98 ± 7 revertants/plate | MI (S. typhimurium TA100; [13]): 1.0 | number of revertants/plate (M ± SD) (S. typhimurium TA100; [13]): 97 ± 4 revertants/plate | Ames test outcome (signs of mutagenicity) [2]: signs of mutagenicity | MI (S. typhimurium TA102; TA102 +S9, 0.5 pmol/plate): 1.1 | number of revertants/plate (M ± SD) (S. typhimurium TA102; TA102 +S9, 0.5 pmol/plate): 326 ± 19 revertants/plate | MI (S. typhimurium TA102; TA102 +S9, 5 pmol/plate): 0.9 | number of revertants/plate (M ± SD) (S. typhimurium TA102; TA102 +S9, 5 pmol/plate): 279 ± 21 revertants/plate | MI (S. typhimurium TA102; TA102 +S9, 50 pmol/plate): 1.0 | number of revertants/plate (M ± SD) (S. typhimurium TA102; TA102 +S9, 50 pmol/plate): 310 ± 31 revertants/plate | MI (S. typhimurium TA102; [14]): 1.1 | number of revertants/plate (M ± SD) (S. typhimurium TA102; [14]): 337 ± 7 revertants/plate | MI (S. typhimurium TA102; [15]): 1.2 | number of revertants/plate (M ± SD) (S. typhimurium TA102; [15]): 369 ± 13 revertants/plate | MI (S. typhimurium TA102; [16]): 1.0 | number of revertants/plate (M ± SD) (S. typhimurium TA102; [16]): 312 ± 16 revertants/plate | MI (S. typhimurium TA102; [17]): 0.9 | number of revertants/plate (M ± SD) (S. typhimurium TA102; [17]): 291 ± 11 revertants/plate | MI (S. typhimurium TA102; TA102 -S9, 0.5 pmol/plate): 1.0 | number of revertants/plate (M ± SD) (S. typhimurium TA102; TA102 -S9, 0.5 pmol/plate): 267 ± 23 revertants/plate | MI (S. typhimurium TA102; TA102 -S9, 5 pmol/plate): 1.2 | number of revertants/plate (M ± SD) (S. typhimurium TA102; TA102 -S9, 5 pmol/plate): 312 ± 13 revertants/plate | MI (S. typhimurium TA102; TA102 -S9, 50 pmol/plate): 1.4 | number of revertants/plate (M ± SD) (S. typhimurium TA102; TA102 -S9, 50 pmol/plate): 347 ± 10 revertants/plate | MI (S. typhimurium TA102; [18]): 1.3 | number of revertants/plate (M ± SD) (S. typhimurium TA102; [18]): 325 ± 10 revertants/plate | MI (S. typhimurium TA102; [19]): 1.2 | number of revertants/plate (M ± SD) (S. typhimurium TA102; [19]): 301 ± 16 revertants/plate | MI (S. typhimurium TA102; [20]): 1.1 | number of revertants/plate (M ± SD) (S. typhimurium TA102; [20]): 284 ± 15 revertants/plate | cell proliferation in the MCF-7 cells (MCF-7 cells [3]): < 120% | mutagenicity in TA98, TA100, and TA102 (S. typhimurium): showed mutagenicity
